Test results: ChEMBL document CHEMBL3526142, “Biotransformation of a novel antimitotic agent, I-387, by mouse, rat, dog, monkey, and human liver microsomes and in vivo pharmacokinetics in mice” (Drug Metab Dispos, 2011)

Legend:
[1] = Mean residence time (infinity) in ICR mouse at 15 mg/kg, iv by LC-MS/MS analysis; type: ADME, organism-based; design: dose 15 mg/kg, route intravenous; settings: in vivo
Method in brief: (§1)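 Male ICR mice (5–6 weeks, 20–25 g), single doses of 1, 5 or 15 mg/kg in 10% DMSO/PEG300, given iv by tail vein, ip, or orally by gavage. Three to four mice per time point, euthanized under isoflurane, blood drawn from posterior vena cava. Plasma protein precipitated with acetonitrile containing internal standard, then LC-MS/MS (MRM m/z 388.2→192). Noncompartmental analysis of mean concentration-time data, AUCinf by trapezoidal rule with extrapolation, CL = dose/AUCinf, Cmax read from the curve. F = (AUCnon-iv × dose iv)/(AUCiv × dose non-iv). n = 3 per dose group.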

[2] = AUC (infinity) in ICR mouse at 5 mg/kg, iv by LC-MS/MS analysis; type: ADME, organism-based; design: time infinity, dose 5 mg/kg, route intravenous; settings: plasma; method in brief: as §1
[3] = Tmax in ICR mouse at 1 mg/kg, po by LC-MS/MS analysis; type: ADME, organism-based; design: dose 1 mg/kg, route oral; settings: in vivo
Method in brief: (§2)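 Male ICR mice (5–6 weeks, 20–25 g) dosed by gavage in 10% DMSO in PEG300. Three to four mice per time point were euthanized under isoflurane and blood taken from the posterior vena cava. Plasma was acetonitrile-precipitated and analysed by LC-MS/MS (MRM m/z 388.2→192). Tmax read by visual inspection. F = (AUC_oral × dose_iv)/(AUC_iv × dose_oral), with AUC_inf by trapezoidal rule; n = 3/dose group.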

[4] = AUC (infinity) in ICR mouse at 5 mg/kg, po via gavage by LC-MS/MS analysis; type: ADME, organism-based; design: time infinity, dose 5 mg/kg, route oral; settings: plasma; method in brief: as §1
[5] = Mean residence time (infinity) in ICR mouse at 1 mg/kg, ip by LC-MS/MS analysis; type: ADME, organism-based; design: dose 1 mg/kg, route intraperitoneal; settings: in vivo; method in brief: as §1
[6] = Tmax in ICR mouse at 5 mg/kg, ip by LC-MS/MS analysis; type: ADME, organism-based; design: dose 5 mg/kg, route intraperitoneal; settings: in vivo
Method in brief: (§3)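 Male ICR mice (20–25 g) given the compound intraperitoneally or by gavage in 10% DMSO/PEG300. Three to four mice were sacrificed per time point and plasma collected from the vena cava. Plasma was precipitated with acetonitrile containing internal standard and analysed by LC-MS/MS. Noncompartmental analysis of mean concentration-time data: terminal t1/2 = ln2/λz; Tmax by inspection; n = 3/dose group.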

[7] = AUC (infinity) in ICR mouse at 15 mg/kg, ip by LC-MS/MS analysis; type: ADME, organism-based; design: time infinity, dose 15 mg/kg, route intraperitoneal; settings: plasma; method in brief: as §1
[8] = Metabolic stability in monkey liver microsomes assessed as half life during phase 1 at 0.5 uM by LC-MS/MS analysis in presence of 3 mM NADPH and absence of UDPGA; type: ADME, Macaca mulatta; settings: rhesus monkey, read-out: alphat1/2
Method in brief: (§4)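 Pooled liver microsomes at 1 mg/ml protein with 3 mM NADPH, 0.5 μM substrate in 65 mM potassium phosphate pH 7.4, 1% methanol, 37°C. Incubations stopped at 10, 20, 30, 60 and 90 min with ice-cold acetonitrile plus internal standard, then LC-MS/MS of parent remaining relative to time 0. Half-life from a two-parameter single exponential decay fit; n = 2 to 3.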

[9] = Terminal half life in ICR mouse at 5 mg/kg, iv by LC-MS/MS analysis; type: ADME, organism-based; design: dose 5 mg/kg, route intravenous; settings: in vivo, read-out: beta t1/2 (converted)
Method in brief: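 Tail-vein injection in male ICR mice (5–6 weeks), vehicle 10% DMSO in PEG300. Serial terminal sampling of 3–4 mice per time point, with posterior vena cava blood. Plasma was acetonitrile-precipitated and measured by LC-MS/MS. Noncompartmental analysis of mean data: t1/2 = ln2/λz, CL = dose/AUC_inf, Vd_ss = CL × MRT_inf; n = 3/dose group.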

[10] = Tmax in ICR mouse at 5 mg/kg, po by LC-MS/MS analysis; type: ADME, organism-based; design: dose 5 mg/kg, route oral; settings: in vivo; method in brief: as §2
[11] = Tmax in ICR mouse at 15 mg/kg, ip by LC-MS/MS analysis; type: ADME, organism-based; design: dose 15 mg/kg, route intraperitoneal; settings: in vivo; method in brief: as §3
[12] = Metabolic stability in dog liver microsomes assessed as half life during phase 1 at 0.5 uM by LC-MS/MS analysis in presence of 3 mM NADPH and absence of UDPGA; type: ADME, Canis lupus familiaris; settings: read-out: alphat1/2
Method in brief: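 Pooled liver microsomes (1 mg/ml) incubated with 0.5 µM substrate and 3 mM NADPH in 65 mM potassium phosphate, pH 7.4, 1% methanol, at 37°C. The phase I+II set also had 5 mM UDPGA, 5 mM D-saccharolactone, 50 µg/ml alamethicin and 3 mM MgCl2. Stopped at 10–90 min with cold acetonitrile plus internal standard. Parent remaining by LC-MS/MS relative to time 0. t1/2 from a two-parameter single exponential decay fit; n = 2–3.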

[13] = Oral bioavailability in ICR mouse at 15 mg/kg via gavage after 30 mins by LC-MS/MS analysis; type: ADME, organism-based; settings: in vivo; method in brief: as §2
Liver microsome = assay: Drug metabolism in rat liver microsomes assessed as (3-(1H-indol-2-yl)phenyl)(3,4,5-trimethoxyphenyl)methanol formation at 0.5 uM after 2 hrs by LC-MS/MS analysis in presence of 3 mM NADPH; type: ADME
Method in brief: (§5)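 Pooled liver microsomes (1 mg/ml protein) incubated with 0.5 µM substrate and 3 mM NADPH in 65 mM potassium phosphate, pH 7.4, 1% methanol, at 37°C for 2 h. Stopped with ice-cold acetonitrile containing internal standard, centrifuged. Supernatant analysed by LC-MS/MS on a C18 column, 15-min gradient, with product ion scans for metabolite identification.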

[14] = Bioavailability in ICR mouse at 1 mg/kg, ip by LC-MS/MS analysis; type: ADME, organism-based; settings: in vivo; method in brief: as §1
[15] = Cmax in ICR mouse at 5 mg/kg, po via gavage by LC-MS/MS analysis; type: ADME, organism-based; design: dose 5 mg/kg, route oral; settings: in vivo; method in brief: as §1
[16] = Bioavailability in ICR mouse at 15 mg/kg, ip by LC-MS/MS analysis; type: ADME, organism-based; settings: in vivo; method in brief: as §1
[17] = Mean residence time (infinity) in ICR mouse at 15 mg/kg, ip by LC-MS/MS analysis; type: ADME, organism-based; design: dose 15 mg/kg, route intraperitoneal; settings: in vivo; method in brief: as §1
[18] = Antitumor activity against human PC3 cells xenografted in nu/nu mouse assessed as decrease in tumor growth at 10 mg/kg, ip 2 days per week for weeks; type: functional; settings: PC-3, ip, 48 h, route intraperitoneal
[19] = Tmax in ICR mouse at 15 mg/kg, po by LC-MS/MS analysis; type: ADME, organism-based; design: dose 15 mg/kg, route oral; settings: in vivo; method in brief: as §2
[20] = Metabolic stability in dog liver microsomes assessed as half life during phase 1 and 2 at 0.5 uM by LC-MS/MS analysis in presence of 3 mM NADPH and […] UDPGA; type: ADME, Canis lupus familiaris; settings: read-out: alphat1/2
[21] = Metabolic stability in rat liver microsomes assessed as half life during phase 1 at 0.5 uM by LC-MS/MS analysis in presence of 3 mM NADPH and absence of UDPGA; type: ADME; settings: read-out: alphat1/2; method in brief: as §4
[22] = Terminal half life in ICR mouse at 15 mg/kg, po via gavage by LC-MS/MS analysis; type: ADME, organism-based; design: dose 15 mg/kg, route oral; settings: in vivo, read-out: beta t1/2 (converted); method in brief: as §3
[23] = Drug metabolism in monkey liver microsomes assessed as (3-(1H-indol-2-yl)phenyl)(3,4,5-trimethoxyphenyl)methanol formation at 0.5 uM after 2 hrs by LC-MS/MS analysis in presence of 3 mM NADPH; type: ADME, Macaca mulatta; settings: rhesus monkey; method in brief: as §5
[24] = Cmax in ICR mouse at 5 mg/kg, iv by LC-MS/MS analysis; type: ADME, organism-based; design: dose 5 mg/kg, route intravenous; settings: in vivo; method in brief: as §1
[25] = AUC (infinity) in ICR mouse at 1 mg/kg, ip by LC-MS/MS analysis; type: ADME, organism-based; design: time infinity, dose 1 mg/kg, route intraperitoneal; settings: plasma; method in brief: as §1

## COc1cc(C(=O)c2cccc(-c3cc4ccccc4[nH]3)c2)cc(OC)c1OC
[1]
  MRT inf: 528 min
[2]
  AUC(0-inf): 3950 ng·h/mL
[3]
  Tmax: 30 min
[4]
  AUC(0-inf): 517 ng·h/mL
[5]
  MRT inf: 384 min
[6]
  Tmax: 5 min
[7]
  AUC(0-inf): 12600 ng·h/mL
[8]
  half-life at 0.5 µM: 15 min
[9]
  half-life: 258 min
[10]
  Tmax: 30 min
[11]
  Tmax: 10 min
[12]
  half-life at 0.5 µM: 29 min
[13]
  bioavailability: 8%
Liver microsome
  Drug metabolism: metabolite_detected
[14]
  bioavailability: 65%
[15]
  Cmax: 100 ng/mL
[16]
  bioavailability: 94%
[17]
  MRT inf: 420 min
[18]
  inhibition in vivo at 10 mg/kg: 68%
[19]
  Tmax: 30 min
[20]
  half-life at 0.5 µM: 33 min
[21]
  half-life at 0.5 µM: 42 min
[22]
  half-life: 474 min
[23]
  Drug metabolism: metabolite_detected
[24]
  Cmax: 2860 ng/mL
[25]
  AUC(0-inf): 400 ng·h/mL
